Experimental data taken from ChEMBL document CHEMBL1145402, “Discovery of potent and muscle selective androgen receptor modulators through scaffold modifications” (J Med Chem, 2007).
Converted amounts (≈) assume the structure as drawn.

Legend:
Androgen receptor [1] = molecular target: T1, Androgen receptor (Homo sapiens, UniProt P10275); experiment: Displacement of [3H]DHT from androgen receptor expressed in MDA-MB-453 cells; assay type: cell-based
T1 sequence (P10275 whole entry): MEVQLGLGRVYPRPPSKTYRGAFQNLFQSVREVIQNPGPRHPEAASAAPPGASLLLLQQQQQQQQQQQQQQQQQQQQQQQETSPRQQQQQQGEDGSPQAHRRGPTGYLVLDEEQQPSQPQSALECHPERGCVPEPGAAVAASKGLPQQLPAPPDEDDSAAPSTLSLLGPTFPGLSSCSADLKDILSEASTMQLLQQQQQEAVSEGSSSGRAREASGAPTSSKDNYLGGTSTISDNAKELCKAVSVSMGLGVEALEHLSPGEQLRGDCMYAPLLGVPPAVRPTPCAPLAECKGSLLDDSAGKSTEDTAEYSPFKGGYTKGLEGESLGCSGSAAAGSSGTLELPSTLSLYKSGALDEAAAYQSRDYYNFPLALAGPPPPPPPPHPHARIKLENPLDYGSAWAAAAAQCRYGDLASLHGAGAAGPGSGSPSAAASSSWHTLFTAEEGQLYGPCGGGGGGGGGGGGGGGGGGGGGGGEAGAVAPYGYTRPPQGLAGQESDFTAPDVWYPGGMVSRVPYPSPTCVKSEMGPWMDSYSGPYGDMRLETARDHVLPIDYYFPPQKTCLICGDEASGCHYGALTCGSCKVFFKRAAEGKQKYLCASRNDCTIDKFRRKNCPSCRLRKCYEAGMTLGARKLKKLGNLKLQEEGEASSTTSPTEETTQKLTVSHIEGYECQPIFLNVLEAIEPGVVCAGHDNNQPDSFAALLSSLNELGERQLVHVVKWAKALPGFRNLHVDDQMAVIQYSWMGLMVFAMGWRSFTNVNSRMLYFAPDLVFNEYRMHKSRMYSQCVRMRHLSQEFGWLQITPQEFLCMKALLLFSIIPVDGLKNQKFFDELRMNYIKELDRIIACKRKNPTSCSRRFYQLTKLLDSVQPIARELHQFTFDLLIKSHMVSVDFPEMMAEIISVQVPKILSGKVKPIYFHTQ

Androgen receptor [2] = molecular target: T1, Androgen receptor; experiment: Agonist activity at androgen receptor expressed in C2C12 mouse cells by luciferase reporter transactivation assay; assay type: functional, cell-based
[3] = AUC(0-4h) in Sprague-Dawley rat at 10 mg/kg; assay type: ADME, organism-based; design: time < 5 hr, dose 10 mg/kg; conditions: plasma
Rattus norvegicus [4] = experiment: Stimulation of levator ani muscle weight in Sprague-Dawley rat at 1 mg/kg, po after 14 days; assay type: functional
Method in brief: (§1)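 Mature male rats were castrated two weeks before treatment. Compound was given […] once daily for two weeks, then levator ani muscle and ventral prostate were weighed. Weights are expressed as percent of a sham-operated, vehicle-treated intact control group, ±SEM.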

Rattus norvegicus [5] = experiment: Stimulation of ventral prostate tissue weight in Sprague-Dawley rat at 1 mg/kg, po after 14 days; assay type: functional, Prostate gland; method in brief: as §1
[6] = (§2) Cmax in Sprague-Dawley rat at 10 mg/kg, po; assay type: ADME, organism-based; design: dose 10 mg/kg, route oral; conditions: in vivo
[7] = Aqueous solubility of the compound; assay type: physicochemical
Rattus norvegicus [8] = experiment: Stimulation of ventral prostate tissue weight in Sprague-Dawley rat at 0.01 mg/kg, po after 14 days; assay type: functional, Prostate gland
Rattus norvegicus [9] = experiment: Stimulation of levator ani muscle weight in Sprague-Dawley rat at 0.01 mg/kg, po after 14 days; assay type: functional
Rattus norvegicus [10] = experiment: Stimulation of ventral prostate tissue weight in Sprague-Dawley rat at 3 mg/kg, po after 14 days; assay type: functional, Prostate gland; method in brief: as §1
Rattus norvegicus [11] = experiment: Stimulation of levator ani muscle weight in Sprague-Dawley rat at 3 mg/kg, po after 14 days; assay type: functional; method in brief: as §1
[12] = Bioavailability in Sprague-Dawley rat at 10 mg/kg, po; assay type: ADME, organism-based; conditions: in vivo
Method in brief: (§3)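 Rat pharmacokinetics used 5 mg/kg i.v. and 10 mg/kg p.o. dosing. Oral bioavailability (F%), half-life, oral Tmax and total body clearance were derived from plasma concentrations.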

hERG = hERG (Homo sapiens, UniProt Q12809); experiment: Inhibition of hERG at 30 uM by patch clamp method; assay type: toxicity
Chain of hERG (Q12809 whole entry): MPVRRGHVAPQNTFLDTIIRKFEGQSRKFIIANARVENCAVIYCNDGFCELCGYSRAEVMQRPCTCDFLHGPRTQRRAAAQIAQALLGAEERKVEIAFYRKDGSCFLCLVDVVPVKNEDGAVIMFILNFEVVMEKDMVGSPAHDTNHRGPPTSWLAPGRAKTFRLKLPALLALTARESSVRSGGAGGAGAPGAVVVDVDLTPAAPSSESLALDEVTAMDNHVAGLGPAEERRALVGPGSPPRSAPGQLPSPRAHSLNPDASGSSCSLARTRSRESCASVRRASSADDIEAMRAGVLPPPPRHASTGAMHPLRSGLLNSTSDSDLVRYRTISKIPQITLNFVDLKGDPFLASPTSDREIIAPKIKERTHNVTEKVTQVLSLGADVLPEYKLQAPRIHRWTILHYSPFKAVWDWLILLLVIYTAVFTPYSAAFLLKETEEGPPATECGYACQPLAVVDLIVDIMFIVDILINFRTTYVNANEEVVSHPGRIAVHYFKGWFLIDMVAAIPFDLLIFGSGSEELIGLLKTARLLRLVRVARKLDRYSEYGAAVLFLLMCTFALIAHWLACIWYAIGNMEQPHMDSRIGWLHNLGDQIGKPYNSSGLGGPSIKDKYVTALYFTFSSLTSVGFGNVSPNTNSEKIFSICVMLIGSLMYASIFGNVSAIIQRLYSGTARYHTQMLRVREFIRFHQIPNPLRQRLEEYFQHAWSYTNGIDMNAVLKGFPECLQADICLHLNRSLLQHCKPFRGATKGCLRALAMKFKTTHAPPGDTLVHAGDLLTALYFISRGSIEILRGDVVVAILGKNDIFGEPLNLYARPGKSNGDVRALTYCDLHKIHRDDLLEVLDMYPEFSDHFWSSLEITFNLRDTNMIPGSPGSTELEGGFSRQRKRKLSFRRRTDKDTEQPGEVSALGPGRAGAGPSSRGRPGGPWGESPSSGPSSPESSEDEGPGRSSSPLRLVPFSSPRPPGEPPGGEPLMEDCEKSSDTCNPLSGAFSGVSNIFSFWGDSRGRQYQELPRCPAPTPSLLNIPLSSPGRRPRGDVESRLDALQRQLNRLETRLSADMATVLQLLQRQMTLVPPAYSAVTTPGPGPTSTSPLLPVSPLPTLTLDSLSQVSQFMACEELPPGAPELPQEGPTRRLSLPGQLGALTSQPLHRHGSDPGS

Aromatase = molecular target: T2, Aromatase (Homo sapiens, UniProt P11511); experiment: Inhibition of aromatase
T2 sequence (P11511 whole entry): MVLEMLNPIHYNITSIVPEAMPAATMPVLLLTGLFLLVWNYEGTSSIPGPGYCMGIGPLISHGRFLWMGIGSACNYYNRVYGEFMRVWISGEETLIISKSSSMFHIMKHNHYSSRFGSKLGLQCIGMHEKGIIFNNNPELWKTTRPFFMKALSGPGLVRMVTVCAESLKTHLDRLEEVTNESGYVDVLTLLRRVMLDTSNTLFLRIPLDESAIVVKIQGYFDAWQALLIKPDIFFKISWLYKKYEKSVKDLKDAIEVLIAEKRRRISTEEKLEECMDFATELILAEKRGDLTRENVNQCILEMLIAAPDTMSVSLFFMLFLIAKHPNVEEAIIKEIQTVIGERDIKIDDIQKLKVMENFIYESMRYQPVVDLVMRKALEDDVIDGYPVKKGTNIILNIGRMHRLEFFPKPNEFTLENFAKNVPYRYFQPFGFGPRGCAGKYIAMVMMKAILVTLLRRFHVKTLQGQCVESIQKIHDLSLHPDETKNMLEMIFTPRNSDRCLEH

[13] = Toxicity against human hepatocyte; assay type: cell-based; conditions: hepatocytes
Cytochrome P450 1A2 = molecular target: T3, Cytochrome P450 1A2 (Homo sapiens, UniProt P05177); experiment: Inhibition of CYP1A2; assay type: ADME
T3 sequence (P05177 whole entry): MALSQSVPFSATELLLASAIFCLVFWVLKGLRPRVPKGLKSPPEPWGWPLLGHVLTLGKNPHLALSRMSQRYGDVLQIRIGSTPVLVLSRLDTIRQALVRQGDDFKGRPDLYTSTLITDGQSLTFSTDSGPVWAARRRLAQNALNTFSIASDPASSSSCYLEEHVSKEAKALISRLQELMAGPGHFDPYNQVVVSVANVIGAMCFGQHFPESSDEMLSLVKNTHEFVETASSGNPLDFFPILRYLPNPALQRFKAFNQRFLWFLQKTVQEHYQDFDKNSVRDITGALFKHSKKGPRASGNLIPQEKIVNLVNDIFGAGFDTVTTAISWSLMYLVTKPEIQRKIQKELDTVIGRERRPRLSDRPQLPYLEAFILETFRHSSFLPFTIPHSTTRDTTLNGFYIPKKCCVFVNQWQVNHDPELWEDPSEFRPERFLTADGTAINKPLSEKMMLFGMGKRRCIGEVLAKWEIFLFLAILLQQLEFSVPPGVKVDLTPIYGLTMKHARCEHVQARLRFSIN

[14] = Binding affinity to progesterone receptor; design: species or system Homo sapiens
[15] = molecular target: T4, Sex hormone-binding globulin (Homo sapiens, UniProt P04278); experiment: Binding affinity to SHBG
T4 sequence (P04278 whole entry): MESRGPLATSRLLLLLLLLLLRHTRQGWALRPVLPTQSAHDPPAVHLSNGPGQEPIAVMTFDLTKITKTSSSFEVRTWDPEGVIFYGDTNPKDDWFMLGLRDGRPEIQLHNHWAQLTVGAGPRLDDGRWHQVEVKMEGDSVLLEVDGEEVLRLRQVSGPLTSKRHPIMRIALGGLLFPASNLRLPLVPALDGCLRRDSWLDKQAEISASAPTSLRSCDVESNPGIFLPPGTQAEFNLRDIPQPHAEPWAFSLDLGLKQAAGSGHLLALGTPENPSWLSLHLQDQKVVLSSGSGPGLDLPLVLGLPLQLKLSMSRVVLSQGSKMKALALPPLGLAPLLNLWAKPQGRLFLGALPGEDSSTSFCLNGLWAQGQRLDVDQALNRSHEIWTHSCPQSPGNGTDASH

Cytochrome P450 2C9 = Cytochrome P450 2C9 (Homo sapiens, UniProt P11712); experiment: Inhibition of CYP2C9; assay type: ADME
Chain of Cytochrome P450 2C9 (P11712 whole entry): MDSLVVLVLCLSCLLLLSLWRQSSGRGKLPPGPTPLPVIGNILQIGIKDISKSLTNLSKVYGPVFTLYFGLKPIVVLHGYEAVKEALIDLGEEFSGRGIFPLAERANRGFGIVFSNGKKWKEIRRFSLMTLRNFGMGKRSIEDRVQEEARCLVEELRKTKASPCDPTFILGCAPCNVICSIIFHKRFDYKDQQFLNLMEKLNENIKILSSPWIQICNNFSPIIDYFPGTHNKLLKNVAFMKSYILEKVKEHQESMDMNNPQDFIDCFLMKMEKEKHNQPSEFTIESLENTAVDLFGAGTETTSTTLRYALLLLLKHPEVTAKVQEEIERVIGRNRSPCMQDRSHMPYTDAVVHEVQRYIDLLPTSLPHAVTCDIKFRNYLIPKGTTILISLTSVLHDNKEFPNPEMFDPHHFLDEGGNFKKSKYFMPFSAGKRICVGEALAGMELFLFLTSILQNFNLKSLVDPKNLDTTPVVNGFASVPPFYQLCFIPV

[16] = Half life in Sprague-Dawley rat at 10 mg/kg, po and 5 mg/kg, iv; assay type: ADME, organism-based; conditions: in vivo; method in brief: as §3
Glucocorticoid receptor = molecular target: T5, Glucocorticoid receptor (Homo sapiens, UniProt P04150); experiment: Binding affinity to glucocorticoid receptor
T5 sequence (P04150 whole entry): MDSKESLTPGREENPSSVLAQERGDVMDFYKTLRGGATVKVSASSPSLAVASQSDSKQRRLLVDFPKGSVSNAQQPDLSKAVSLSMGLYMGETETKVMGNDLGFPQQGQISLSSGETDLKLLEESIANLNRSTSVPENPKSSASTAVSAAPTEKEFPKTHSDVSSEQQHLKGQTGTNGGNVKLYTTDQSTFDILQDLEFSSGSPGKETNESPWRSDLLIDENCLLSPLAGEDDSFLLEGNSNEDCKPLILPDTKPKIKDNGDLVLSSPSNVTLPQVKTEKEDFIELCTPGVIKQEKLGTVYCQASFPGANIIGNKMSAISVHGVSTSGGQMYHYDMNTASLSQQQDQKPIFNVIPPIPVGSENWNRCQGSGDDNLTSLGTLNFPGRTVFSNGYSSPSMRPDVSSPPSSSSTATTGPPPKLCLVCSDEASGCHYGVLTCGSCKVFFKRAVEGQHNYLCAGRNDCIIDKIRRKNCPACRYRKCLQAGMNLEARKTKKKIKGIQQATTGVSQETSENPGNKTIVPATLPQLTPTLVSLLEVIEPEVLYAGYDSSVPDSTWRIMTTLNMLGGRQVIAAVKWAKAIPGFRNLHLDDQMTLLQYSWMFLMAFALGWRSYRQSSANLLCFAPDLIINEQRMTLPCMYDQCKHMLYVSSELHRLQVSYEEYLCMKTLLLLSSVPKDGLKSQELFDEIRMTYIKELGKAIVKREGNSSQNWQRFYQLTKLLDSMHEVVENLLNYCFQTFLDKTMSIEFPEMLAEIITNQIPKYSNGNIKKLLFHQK

Estrogen receptor = Estrogen receptor (Homo sapiens, UniProt P03372); experiment: Binding affinity to ERalpha
Chain of Estrogen receptor (P03372 whole entry, looked up): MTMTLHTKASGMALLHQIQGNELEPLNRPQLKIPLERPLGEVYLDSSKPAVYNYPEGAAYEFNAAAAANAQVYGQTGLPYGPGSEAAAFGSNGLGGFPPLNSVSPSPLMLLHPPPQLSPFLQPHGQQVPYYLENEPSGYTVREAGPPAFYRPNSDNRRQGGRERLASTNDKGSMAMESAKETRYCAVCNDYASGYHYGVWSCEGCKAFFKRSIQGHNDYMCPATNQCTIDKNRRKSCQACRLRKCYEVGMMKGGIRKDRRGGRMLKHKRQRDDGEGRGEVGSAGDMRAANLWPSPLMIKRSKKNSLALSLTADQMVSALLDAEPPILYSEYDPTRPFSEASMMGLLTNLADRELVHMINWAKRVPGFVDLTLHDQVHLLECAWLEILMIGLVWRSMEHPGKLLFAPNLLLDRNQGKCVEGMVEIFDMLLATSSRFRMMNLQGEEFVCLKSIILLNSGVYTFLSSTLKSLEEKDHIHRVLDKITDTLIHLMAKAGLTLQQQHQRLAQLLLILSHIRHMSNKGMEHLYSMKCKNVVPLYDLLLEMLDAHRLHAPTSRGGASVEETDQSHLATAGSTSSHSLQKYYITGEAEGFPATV

Cytochrome P450 2D6 = Cytochrome P450 2D6 (Homo sapiens, UniProt P10635); experiment: Inhibition of CYP2D6; assay type: ADME
Chain of Cytochrome P450 2D6 (P10635 whole entry): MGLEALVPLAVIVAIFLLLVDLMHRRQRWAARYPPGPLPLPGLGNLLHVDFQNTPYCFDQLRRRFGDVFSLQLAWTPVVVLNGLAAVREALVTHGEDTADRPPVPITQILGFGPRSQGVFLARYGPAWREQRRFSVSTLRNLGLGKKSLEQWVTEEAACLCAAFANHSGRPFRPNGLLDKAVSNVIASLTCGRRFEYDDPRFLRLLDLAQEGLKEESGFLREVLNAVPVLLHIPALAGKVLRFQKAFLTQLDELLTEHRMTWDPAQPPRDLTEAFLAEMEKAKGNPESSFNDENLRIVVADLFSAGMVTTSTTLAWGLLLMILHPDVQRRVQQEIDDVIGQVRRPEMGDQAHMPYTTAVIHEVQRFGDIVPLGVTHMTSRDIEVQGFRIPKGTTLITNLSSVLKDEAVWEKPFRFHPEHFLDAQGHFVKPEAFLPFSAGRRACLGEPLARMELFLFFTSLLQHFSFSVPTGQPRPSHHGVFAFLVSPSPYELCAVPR

Cytochrome P450 2C19 = Cytochrome P450 2C19 (Homo sapiens, UniProt P33261); experiment: Inhibition of CYP2C19; assay type: ADME
Chain of Cytochrome P450 2C19 (P33261 whole entry): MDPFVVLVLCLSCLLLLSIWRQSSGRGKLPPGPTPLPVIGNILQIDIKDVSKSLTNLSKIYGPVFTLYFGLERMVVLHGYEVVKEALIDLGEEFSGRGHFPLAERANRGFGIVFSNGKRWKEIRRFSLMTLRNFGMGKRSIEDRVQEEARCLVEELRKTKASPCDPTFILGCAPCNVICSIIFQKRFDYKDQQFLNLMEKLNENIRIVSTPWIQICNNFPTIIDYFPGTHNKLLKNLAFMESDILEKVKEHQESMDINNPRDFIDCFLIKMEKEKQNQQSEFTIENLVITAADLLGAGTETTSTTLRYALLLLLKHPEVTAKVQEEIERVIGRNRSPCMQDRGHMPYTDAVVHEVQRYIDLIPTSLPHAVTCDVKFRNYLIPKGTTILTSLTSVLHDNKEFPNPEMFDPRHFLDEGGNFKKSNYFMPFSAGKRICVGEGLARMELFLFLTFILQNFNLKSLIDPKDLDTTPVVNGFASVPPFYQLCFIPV

[17] = Tmax in Sprague-Dawley rat at 10 mg/kg, po; assay type: ADME, organism-based; design: dose 10 mg/kg, route oral; conditions: in vivo; method in brief: as §3
[18] = as §2; assay type: ADME, organism-based; design: dose 10 mg/kg, route oral; conditions: in vivo; remark: listed apart in the source
[19] = Clearance in Sprague-Dawley rat at 10 mg/kg, po and 5 mg/kg, iv; assay type: ADME, organism-based; conditions: in vivo; method in brief: as §3
Cytochrome P450 3A4 = Cytochrome P450 3A4 (Homo sapiens, UniProt P08684); experiment: Inhibition of CYP3A4; assay type: ADME
Chain of Cytochrome P450 3A4 (P08684 whole entry): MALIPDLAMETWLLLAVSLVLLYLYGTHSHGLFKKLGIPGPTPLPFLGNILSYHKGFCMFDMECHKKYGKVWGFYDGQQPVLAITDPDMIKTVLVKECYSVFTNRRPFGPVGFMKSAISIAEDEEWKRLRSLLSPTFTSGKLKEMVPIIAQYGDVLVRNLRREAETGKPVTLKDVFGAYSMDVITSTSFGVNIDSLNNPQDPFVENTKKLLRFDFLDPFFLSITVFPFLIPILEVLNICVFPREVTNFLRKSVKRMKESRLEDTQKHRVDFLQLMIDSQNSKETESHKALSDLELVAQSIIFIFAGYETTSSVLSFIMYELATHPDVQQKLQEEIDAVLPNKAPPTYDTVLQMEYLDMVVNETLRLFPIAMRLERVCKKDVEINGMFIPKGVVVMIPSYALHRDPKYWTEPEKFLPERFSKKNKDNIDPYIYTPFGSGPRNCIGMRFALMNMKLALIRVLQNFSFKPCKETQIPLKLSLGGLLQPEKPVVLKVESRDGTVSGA

## CC[C@H]1[C@@H]2[C@H](O)CCN2C(=O)N1c1ccc(C#N)c(Cl)c1C
Androgen receptor [1]
  Ki: 0.7 nM
Androgen receptor [2]
  EC50: 2.6 nM

## Cc1c(N2C(=O)N3CC[C@@H](O)[C@H]3[C@@H]2C(F)(F)F)ccc(C#N)c1Cl
[3]
  AUC(0-t) at 5 h: 1.18 µM·h
Androgen receptor [1]
  Ki: 1 nM
Rattus norvegicus [4]
  Activity: 40%
Androgen receptor [2]
  EC50: 2.9 nM
Rattus norvegicus [5]
  Activity: 3%
[6]
  Cmax: 819 nM

## Cc1c(N2C(=O)N3CC[C@@H](O)[C@H]3[C@H]2C(F)(F)F)ccc(C#N)c1Cl
[3]
  AUC(0-t) at 5 h: 0.63 µM·h
Androgen receptor [1]
  Ki: 2.2 nM
[7]
  solubility: 1140 µg/mL (≈ 3170 µM)
Rattus norvegicus [4]
  Activity: 30%
Androgen receptor [2]
  EC50: 2.1 nM
Rattus norvegicus [5]
  Activity: 1%
[6]
  Cmax: 245 nM

## Cc1c(N2C(=O)[C@@H]3[C@H](O)CCN3C2=O)ccc(C#N)c1Cl
[3]
  AUC(0-t) at 5 h: 8.8 µM·h
Rattus norvegicus [8]
  Activity: 3%
[6]
  Cmax: 6900 nM
Rattus norvegicus [9]
  Activity: 59%

## Cc1c(N2C[C@@H]3[C@H](O)CCN3C2=O)ccc(C#N)c1Cl
[3]
  AUC(0-t) at 5 h: 6.38 µM·h
Androgen receptor [1]
  Ki: 2 nM
[7]
  solubility: 245 µg/mL (≈ 840 µM)
Rattus norvegicus [4]
  Activity: 66%
Androgen receptor [2]
  EC50: 15 nM
Rattus norvegicus [5]
  Activity: 14%
[6]
  Cmax: 3970 nM

## Cc1c(N2C(=O)N3CC[C@H](O)[C@H]3[C@@H]2C)ccc(C#N)c1Cl
[3]
  AUC(0-t) at 5 h: 2.89 µM·h
[7]
  solubility: 613 µg/mL (≈ 2000 µM)
[6]
  Cmax: 1620 nM
Rattus norvegicus [10]
  Activity: 4%
Rattus norvegicus [11]
  Activity: 44%

## CC[C@H]1[C@@H]2[C@@H](O)CCN2C(=O)N1c1ccc(C#N)c(Cl)c1C
[12]
  bioavailability: 65%
[3]
  AUC(0-t) at 5 h: 6.08 µM·h
Androgen receptor [1]
  Ki: 0.9 nM
hERG
  inhibition at 30 µM: 6%
Aromatase
  IC50: > 100000 nM
[13]
  IC50: > 200000 nM
[7]
  solubility: 242 µg/mL (≈ 757 µM)
Rattus norvegicus [4]
  Activity: 101%
Cytochrome P450 1A2
  IC50: > 40000 nM
[14]
  Ki: > 10000 nM
Androgen receptor [2]
  EC50: 1.8 nM
Rattus norvegicus [5]
  Activity: 24%
[15]
  Ki: > 100000 nM
Cytochrome P450 2C9
  IC50: > 40000 nM
[16]
  half-life: 5.5 h
Glucocorticoid receptor
  Ki: > 10000 nM
Estrogen receptor
  Ki: > 10000 nM
[6]
  Cmax: 3100 nM
Cytochrome P450 2D6
  IC50: > 40000 nM
Cytochrome P450 2C19
  IC50: 7600 nM
[17]
  Tmax: 0.8 h
[18]
  Cmax: 2100 nM
[19]
  clearance: 58 mL/min/kg
Cytochrome P450 3A4
  IC50: > 40000 nM
